# The RNAGym collection of RNA variant scans (doi:10.1126/science.aae0568)
# Fewer inactive variants are shown than the library holds.
# B1: tRNA (parent)
# chain: GUUCCGUUGGCGUAAUGGUAACGCGUCUCCCUCCUAAGGAGAAGACUGCGGGUUCGAGUCCCGUACGGAACG
# Variants of: B1
# Experiment: yeast fitness relative to wild type (ratio to wild type); higher = fitter; tRNA-Arg(CCU), competitive growth, 37 C, YPD
# Method in brief: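 Variants of the tRNA-Arg(CCU) gene, chemically synthesised with a 3% per-site mutation rate at 69 sites, were placed at the native genomic locus in Saccharomyces cerevisiae. The pooled strains were competed in YPD at 37°C for 24 hours in six parallel replicates. Gene amplicons from the start population and from each end population were read by 100-nucleotide paired-end sequencing. Darwinian fitness relative to wild type came from changes in genotype frequencies; genotypes needed ≥ 100 starting reads, and estimates < 0.5 were set to 0.5.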
row,Variant,yeast fitness
1,A15U A70G,0.663
2,A15U A70C,0.867
3,A15U A70U,0.836
4,A15U A45U G68C,≤ 0.5
5,A15U C34G C55U A69C,≤ 0.5
6,A15U A43U,0.826
7,A15U A43G,0.726
8,A15U A65U A70C,≤ 0.5
9,A15U C24G,0.647
10,A15U C24A,0.53
11,A15U C24U,0.627
12,A15U C29U C46U,0.667
13,A15U C22A G23A C24A C46A A70G,≤ 0.5
14,A15U C33U A36G C62G A69C,≤ 0.5
15,A15G U26G,0.703
16,A15G U26C,0.802
17,A15U G50A C55G,0.666
18,A15U C22U A57U,≤ 0.5
19,A15G U64C,0.976
20,A15U C30G C34U,0.71
21,A15U C24G C34U U53C C55G C62A,≤ 0.5
22,A15U C22G G52C A65C,≤ 0.5
23,A15U C24G C30U A57U A69C,≤ 0.5
24,A15G U47C A69C,0.754

row,Variant,yeast fitness
1,A15G U19C A21G,0.656
2,A15U A20C G23A G50C G63A,≤ 0.5
3,A15U G25C C61U G63C,0.545
4,A15U C34G A37G A40C C62U A65U,≤ 0.5
5,A15G G52A,0.772
6,A15G G52C,0.568
7,A15G G52U,0.73
8,A15G U28G A42U G48A C61U,≤ 0.5
9,A15U A20C U32G,≤ 0.5
10,A15U C22A G23A C24A C46A,≤ 0.5
11,A15U A57C A65U A69C,≤ 0.5
12,A15U C27U G48C A69G A70U,≤ 0.5
13,A15U G23C U28G U32C A36U G38A C55A,0.689
14,A15G U35G A45U,≤ 0.5
15,A15G U32A G38A,0.525
16,A15G G52C A70U,≤ 0.5
17,A15G U54A C62U,≤ 0.5
18,A15G U16C C34U G44C,≤ 0.5
19,A15U C22U G52A,0.596
20,A15U C27A U35C U54C U64C,≤ 0.5
21,A15U A42U C46U C55G,≤ 0.5
22,A15G U35A C62A G63C,≤ 0.5
23,A15U G18A U35C G58A,≤ 0.5
24,A15U C22U G44C,≤ 0.5

row,Variant,yeast fitness
1,A15U G23C A45U G52A,≤ 0.5
2,A15U G38A A40C,≤ 0.5
3,A15U A21G C49U,0.556
4,A15U G38C G39A A43C,≤ 0.5
5,A15U A36C A40U A65U,≤ 0.5
6,A15U C60A,0.512
7,A15U A69U,0.696
8,A15U C30G A36C C60A C61U,≤ 0.5
9,A15U C62G,0.646
10,A15U C30U C62U,0.572
11,A15U G23C A45U C62A,≤ 0.5
12,A15U C30G G50A,≤ 0.5
13,A15U C30G G38A U54C,0.553
14,A15U A36C G48C U59A C66U,≤ 0.5
15,A15U G18A A40C A43C C46G A69C,≤ 0.5
16,A15G U28C U35A G38A C46G C62U,0.718
17,A15U G23C G41A C49A,≤ 0.5
18,A15U G39A A57G,≤ 0.5
19,A15U G18A A57U,≤ 0.5
20,A15U C24A C29G,≤ 0.5
21,A15U G23C C33A C66U G68C,≤ 0.5
22,A15G U54C C55G C61G A65U,≤ 0.5
23,A15G U26G C30U,≤ 0.5
24,A15U C31U C46G G63A A65G A70U,≤ 0.5

row,Variant,yeast fitness
1,A15G U35A G52A U59C C66A G67A,≤ 0.5
2,A15U A21G G25C C33A A37U,0.554
3,A15U C31A C49G,0.576
4,A15U C27A C62A A69U,≤ 0.5
5,A15U C24G U32A G41A,≤ 0.5
6,A15U G50A,0.708
7,A15U A57U,0.666
8,A15U G44A,0.65
9,A15U G23C C34G C55G,≤ 0.5
10,A15U A40U C49U,0.599
11,A15G U32A G38A A69U,≤ 0.5
12,A15G G67A A69U,0.637
13,A15U A20G A45U,≤ 0.5
14,A15U A65C,0.698
15,A15U C33U G56A,≤ 0.5
16,A15G G58C,0.949
17,A15G G58A,0.909
18,A15U C31A C62U,0.573
19,A15U C24G G44C G58C G68U,≤ 0.5
20,A15U A20C G48A A69C,≤ 0.5
21,A15U C55A,0.503
22,A15U C55U,0.672
23,A15U C55G,0.604
24,A15G U19A,1.13

row,Variant,yeast fitness
1,A15U A37C A43U,0.514
2,A15U C31U U35A A36C U53A G68C,≤ 0.5
3,A15G U26G A65C,0.632
4,A15U C24G A65U,≤ 0.5
5,A15U C46U A65U G68C,≤ 0.5
6,A15U G44C G68C,≤ 0.5
7,A15U C30A C31U A45C C55G,≤ 0.5
8,A15U C31G U53A C55U G68U,≤ 0.5
9,A15U C31A C49G A65C,≤ 0.5
10,A15U G38C G39A A43C U54C C60G A65C,≤ 0.5
11,A15U G23C C33A G63C G68U,≤ 0.5
12,A15G U53A,0.667
13,A15G U53G,0.61
14,A15G U26G C30U A37C G39C C61G A69G,≤ 0.5
15,A15U A40G A65U,0.516
16,A15U G25A C46U G56A,1.04
17,A15G U28A C34G C46A,0.501
18,A15U C22U C33G G50A,≤ 0.5
19,A15U C27A A43C,0.592
20,A15U C30G C34U C66U A70C,0.511
21,A15U C29U C66A,0.57
22,A15U A57C A65G,≤ 0.5
23,A15U G25A G44C G52A,≤ 0.5
24,A15U G25A G68A,0.698

row,Variant,yeast fitness
1,A15G U28A C34G C46A A69G,≤ 0.5
2,A15U C46G A70U,0.56
3,A15U C27U U47C G68C,≤ 0.5
4,A15G U28G A42U G48A,≤ 0.5
5,A15U C49U G56A C61G,≤ 0.5
6,A15G U16C A20C A21U U26C,≤ 0.5
7,A15U A20G C27U C66A,≤ 0.5
8,A15U A20U G56C,≤ 0.5
9,A15G U26A C60U A70C,0.52
10,A15G G56C C66G,≤ 0.5
11,A15U C27A G56C G63A,≤ 0.5
12,A15U C24G G63A,≤ 0.5
13,A15U C31G U53A C55U A57C C60G G67C,0.546
14,A15U A43G U47A,0.547
15,A15U A20G C27U C30A,≤ 0.5
16,A15U C24U A37U,≤ 0.5
17,A15U C27A C62U A65C A69C,≤ 0.5
18,A15U G38A,0.635
19,A15U A42C U47A G63C A69C,≤ 0.5
20,A15U G48C G67C,≤ 0.5
21,A15U A42U C49G C60A,≤ 0.5
22,A15U C33G C62G,0.602
23,A15U C29G C34U C66U,≤ 0.5
24,A15U G18C C29G U64A A69C,0.598

row,Variant,yeast fitness
1,A15U G50C U54C,≤ 0.5
2,A15U C24G C30U,0.608
3,A15U A20C G23A C30U,≤ 0.5
4,A15U C22A G23A C24A G56C,≤ 0.5
5,A15U A40U G52A A65C,≤ 0.5
6,A15U C31A A70G,≤ 0.5
7,A15U G25C U59A,≤ 0.5
8,A15U C27A C61G,≤ 0.5
9,A15U C27A C61U,≤ 0.5
10,A15U G56U,0.657
11,A15U G56C,0.549
12,A15G G58C G68A,0.593
13,A15U A21G C24U C33U A40C A43C C49U C55U C61U,≤ 0.5
14,A15U A40U,0.637
15,A15U C34A A40U G52A G68A,≤ 0.5
16,A15G U26C G44A G50C A70G,≤ 0.5
17,A15U C30U A57G,≤ 0.5
18,A15G U16C C34U G44C C61U,≤ 0.5
19,A15U A43U C55G,≤ 0.5
20,A15U C22A A43G G51C U59C C62U G68U,≤ 0.5
21,A15U C31G C33U A37C A65U G67A,≤ 0.5
22,A15U A36G,0.665
23,A15U A45C C55U,≤ 0.5
